Assay results taken from ChEMBL document CHEMBL4152206, “Design, synthesis, cytotoxicity and mechanism of novel dihydroartemisinin-coumarin hybrids as potential anti-cancer agents” (Eur J Med Chem, 2018).
Active and inactive are the calls of the source. The calls are words filed in the database; no cut-off is given here.

Assays:
[1] = target: Carbonic anhydrase 9 (Homo sapiens) (UniProt Q16790); assay: Inhibition of carbonic anhydrase 9 in human HT-29 cells assessed as induction of cellular pH decrease at 10 uM after 3 to 12 hrs by BCECF-AM staining-based flow cytometric analysis; format: cell-based
How it was run: (§1)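 Intracellular pH in HT-29 cells exposed to 10 µM for 0, 3, 12 and 24 h: stained 40 min with BCECF-AM, trypsinised (0.25%), PBS-washed, fluorescence read by flow cytometry.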

HT-29 [2] = assay: Antimigratory activity in human HT-29 cells after 72 hrs by wound healing assay; format: functional, cell-based
How it was run: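 HT-29 cells plated 48 h before scratching; treated with 0, 0.31, 0.63, 1.25, 2.5 and 5 µM under normoxia; wound imaged by inverted microscope at 0 h and 72 h.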

MDA-MB-231 [3] = assay: Cytotoxicity against human MDA-MB-231 cells after 96 hrs under normoxic condition by MTT assay; format: functional, cell-based; details: Homo sapiens, MDA-MB-231, 96 h; read-out: IC50
How it was run: (§2)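 MTT viability assay in HT-29 (high CA IX) and MDA-MB-231 (normal CA IX) cells under normoxic and hypoxic conditions; IC50 values reported.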

HT-29 [4] = assay: Antimigratory activity in human HT-29 cells at 1.25 to 2.5 uM after 24 hrs by transwell assay; format: functional, cell-based
HT-29 [5] = assay: Induction of morphological changes in human HT-29 cells assessed as reduction in cell number after 96 hrs; format: functional, cell-based
HT-29 [6] = assay: Cell cycle arrest in human HT-29 cells assessed as accumulation at sub-G1 phase at 10 uM up to 48 hrs by RNase/propidium iodide staining-based flow cytometric analysis; format: functional
How it was run: (§3)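 HT-29 cells exposed to 10 µM for different times (up to 72 h); sub-G1 fraction measured by flow cytometry.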

[7] = target: Carbonic anhydrase 9 (Homo sapiens) (UniProt Q16790); assay: Inhibition of carbonic anhydrase 9 in human HT-29 cells assessed as induction of cellular pH decrease at 10 uM after 24 hrs by BCECF-AM staining-based flow cytometric analysis; format: cell-based; how it was run: as §1
HT-29 [8] = assay: Cytotoxicity against human HT-29 cells after 96 hrs under hypoxic condition by MTT assay; format: functional, cell-based; details: Homo sapiens, HT-29, 96 h; read-out: IC50; how it was run: as §2
HT-29 [9] = assay: Cell cycle arrest in human HT-29 cells assessed as accumulation at G0/G1 phase at 2.5 uM after 48 hrs by RNase/propidium iodide staining-based flow cytometric analysis (reference value: 70.48%); format: functional
HT-29 [10] = assay: Cell cycle arrest in human HT-29 cells assessed as accumulation at sub-G1 phase at 10 uM after 48 to 72 hrs by RNase/propidium iodide staining-based flow cytometric analysis; format: functional; how it was run: as §3
HT-29 [11] = assay: Induction of apoptosis in human HT-29 cells assessed as early apoptotic cells at 10 uM after 48 hrs by Annexin V-FITC/propidium iodide staining-based flow cytometric analysis (reference value: 0.07%); format: functional
HT-29 [12] = assay: Induction of mitochondrial membrane potential loss in human HT-29 cells at 20 uM measured after 3 hrs by Rh123 dye-based flow cytometric analysis; format: functional, cell-based
How it was run: (§4)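 HT-29 cells exposed to 20 µM for different times, stained with Rh123 for 40 min, trypsinised (0.25%), washed three times in PBS; mitochondrial membrane potential read by flow cytometry.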

HT-29 [13] = assay: Induction of mitochondrial membrane potential loss in human HT-29 cells at 20 uM measured measured until 24 hrs by Rh123 dye-based flow cytometric analysis; format: functional, cell-based; how it was run: as §4
HT-29 [14] = assay: Cytotoxicity against human HT-29 cells after 96 hrs under normoxic condition by MTT assay; format: functional, cell-based; details: Homo sapiens, HT-29, 96 h; read-out: IC50; how it was run: as §2
HT-29 [15] = assay: Induction of apoptosis in human HT-29 cells assessed as early apoptotic cells at 2.5 uM after 48 hrs by Annexin V-FITC/propidium iodide staining-based flow cytometric analysis (reference value: 0.07%); format: functional
HT-29 [16] = assay: Induction of apoptosis in human HT-29 cells assessed as early apoptotic cells at 5 uM after 48 hrs by Annexin V-FITC/propidium iodide staining-based flow cytometric analysis (reference value: 0.07%); format: functional
HT-29 [17] = assay: Growth inhibition of human HT-29 cells pretreated with 5 to 40 uM liproxstatin-1 for 1 hr followed by 10 uM compound addition and measured after 48 hrs by MTT assay
HT-29 [18] = assay: Induction of ferroptosis in human HT-29 cells at 10 uM after 72 hrs by MTT assay; format: functional, cell-based
HT-29 [19] = assay: Cell cycle arrest in human HT-29 cells assessed as accumulation at G0/G1 phase at 10 uM after 48 hrs by RNase/propidium iodide staining-based flow cytometric analysis (reference value: 70.48%); format: functional
HT-29 [20] = assay: Cell cycle arrest in human HT-29 cells assessed as accumulation at sub-G1 phase at 10 uM by RNase/propidium iodide staining-based flow cytometric analysis; format: functional; details: TDE = time-dependent effect; how it was run: as §3
MDA-MB-231 [21] = assay: Cytotoxicity against human MDA-MB-231 cells after 96 hrs under hypoxic condition by MTT assay; format: functional, cell-based; details: Homo sapiens, MDA-MB-231, 96 h; read-out: IC50; how it was run: as §2
HT-29 [22] = assay: Growth inhibition of human HT-29 cells pretreated with 10 uM liproxstatin-1 for 1 hr followed by 10 uM compound addition and measured after 72 hrs by MTT assay; format: functional, cell-based
HT-29 [23] = assay: Induction of morphological changes in human HT-29 cells assessed as reduction in cell volume after 96 hrs; format: functional, cell-based
HT-29 [24] = assay: Cell cycle arrest in human HT-29 cells assessed as accumulation at G0/G1 phase at 5 uM after 48 hrs by RNase/propidium iodide staining-based flow cytometric analysis (reference value: 70.48%); format: functional
HT-29 [25] = assay: Cell cycle arrest in human HT-29 cells assessed as accumulation at G0/G1 phase at 20 uM after 48 hrs by RNase/propidium iodide staining-based flow cytometric analysis (reference value: 70.48%); format: functional

Cc1c(Cl)c(=O)oc2cc(OCCn3cc(CO[C@H]4O[C@@H]5O[C@@]6(C)CC[C@H]7[C@H](C)CC[C@@H]([C@H]4C)[C@@]57OO6)nn3)ccc12 was tested, and the inhibition [1] was “Active”, the Activity (HT-29 [2]) was “Dose-dependent effect” and the IC50 (MDA-MB-231 [3]) was 18.4 µM. For the same compound, the Activity (HT-29 [4]) was “Active”, the Activity (HT-29 [5]) was “Dose-dependent effect” and the Activity (HT-29 [6]) was “inactive”. For the same compound, the inhibition [7] was “Active”, the IC50 (HT-29 [8]) was 0.17 µM and the Activity (HT-29 [9]) was 72.28%. For the same compound, the Activity (HT-29 [10]) was “<=60%”, the Activity (HT-29 [11]) was 14.9% and the Activity (HT-29 [12]) was “Active”. For the same compound, the Activity (HT-29 [13]) was “inactive”, the IC50 (HT-29 [14]) was 1.88 µM and the Activity (HT-29 [15]) was 1.7%. For the same compound, the Activity (HT-29 [16]) was 4.8%, the “growth inhibition (GI)” value (HT-29 [17]) was “inactive” and the Activity (HT-29 [18]) was “Active”. The Activity (HT-29 [19]) was 75.45%, the Activity (HT-29 [20]) was “Tde” and the IC50 (MDA-MB-231 [21]) was 7.51 µM. For the same compound, the “growth inhibition (GI)” value (HT-29 [22]) was “inactive”, the Activity (HT-29 [23]) was “Dose-dependent effect” and the Activity (HT-29 [24]) was 76.53%. It also gave an Activity (HT-29 [25]) of 82.22%.

Compound Cc1c(C)c2ccc(O[C@H]3O[C@@H]4O[C@@]5(C)CC[C@H]6[C@H](C)CC[C@@H]([C@H]3C)[C@@]46OO5)cc2oc1=O has an IC50 (MDA-MB-231 [3]) of 78.8 µM, an IC50 (HT-29 [8]) of 30.3 µM and an IC50 (HT-29 [14]) of 11.8 µM. For the same compound, the IC50 (MDA-MB-231 [21]) was 6.44 µM.

In the case of CC(=O)Nc1nnc(S(N)(=O)=O)s1 [ACETAZOLAMIDE], the IC50 (MDA-MB-231 [3]) is reported as greater than 100 µM, the IC50 (HT-29 [8]) is reported as greater than 100 µM and the IC50 (HT-29 [14]) is reported as greater than 100 µM. It also gave an IC50 (MDA-MB-231 [21]) greater than 100 µM.

Compound Cc1cc(=O)oc2cc(-n3cc(CO[C@H]4O[C@@H]5O[C@@]6(C)CC[C@H]7[C@H](C)CC[C@@H]([C@H]4C)[C@@]57OO6)nn3)ccc12 has an IC50 (MDA-MB-231 [3]) of 21.5 µM, an IC50 (HT-29 [8]) of 5.09 µM and an IC50 (HT-29 [14]) of 10.8 µM. It also gave an IC50 (MDA-MB-231 [21]) of 49.8 µM.

Work on Cc1c(F)c(=O)oc2cc(-n3cc(CO[C@H]4O[C@@H]5O[C@@]6(C)CC[C@H]7[C@H](C)CC[C@@H]([C@H]4C)[C@@]57OO6)nn3)ccc12 yielded an IC50 (MDA-MB-231 [3]) of 3.47 µM, an IC50 (HT-29 [8]) of 7.39 µM and an IC50 (HT-29 [14]) of 3.35 µM. For the same compound, the IC50 (MDA-MB-231 [21]) was 2.6 µM.

Work on C[C@H]1[C@@H](OCCOc2ccc3c(C(F)(F)F)cc(=O)oc3c2)O[C@@H]2O[C@@]3(C)CC[C@H]4[C@H](C)CC[C@@H]1[C@@]24OO3 yielded an IC50 (MDA-MB-231 [3]) of 15.2 µM, an IC50 (HT-29 [8]) of 5.59 µM and an IC50 (HT-29 [14]) of 54.8 µM. The IC50 (MDA-MB-231 [21]) was 6.14 µM.

For C[C@H]1[C@@H](OCCCOc2ccc3c(C(F)(F)F)cc(=O)oc3c2)O[C@@H]2O[C@@]3(C)CC[C@H]4[C@H](C)CC[C@@H]1[C@@]24OO3, the IC50 (MDA-MB-231 [3]) was 13.6 µM, the IC50 (HT-29 [8]) was 1.19 µM and the IC50 (HT-29 [14]) was 4.57 µM. It also gave an IC50 (MDA-MB-231 [21]) of 8.86 µM.

In the case of C[C@H]1[C@@H](OCCc2cn(CCOc3ccc4c(C(F)(F)F)cc(=O)oc4c3)nn2)O[C@@H]2O[C@@]3(C)CC[C@H]4[C@H](C)CC[C@@H]1[C@@]24OO3, the IC50 (MDA-MB-231 [3]) is reported as 17.9 µM, the IC50 (HT-29 [8]) is reported as 4.01 µM and the IC50 (HT-29 [14]) is reported as 3.58 µM. The IC50 (MDA-MB-231 [21]) was 14.2 µM.

Compound Cc1c(Cl)c(=O)oc2cc(O[C@H]3O[C@@H]4O[C@@]5(C)CC[C@H]6[C@H](C)CC[C@@H]([C@H]3C)[C@@]46OO5)ccc12 has an IC50 (MDA-MB-231 [3]) of 50.5 µM, an IC50 (HT-29 [8]) of 0.41 µM and an IC50 (HT-29 [14]) of 1.28 µM. For the same compound, the IC50 (MDA-MB-231 [21]) was 1.4 µM.
